This note sets out measurements from ChEMBL document CHEMBL4024770, “Augmentation of Anticancer Drug Efficacy in Murine Hepatocellular Carcinoma Cells by a Peripherally Acting Competitive N-Methyl-d-aspartate (NMDA) Receptor Antagonist” (J Med Chem, 2017).

For orientation: Ki means the dissociation constant of the complex between target and ligand, obtained from inhibition or displacement. In general, pKi refers to −log10 of the Ki, conventionally taken in molar units. A word on the IC50: it is the midpoint of a concentration-inhibition curve. One may read the pIC50 as −log10 of the IC50, conventionally taken in molar units.

A short description of assay [1]: Displacement of [3H]-CGP-39653 from NMDA receptor in Sprague-Dawley rat brain synaptosomes after 60 mins by scintillation counting method. It is filed as subcellular.
In assay [2] the target is Glutamate receptor ionotropic, kainate 3 (Rattus norvegicus, UniProt P42264). Description: Displacement of [3H]-KA from recombinant homomeric rat GluK3a receptor expressed in baculovirus infected Sf9 insect cell membranes by scintillation counting method.
Sequence of Glutamate receptor ionotropic, kainate 3 (P42264 whole entry): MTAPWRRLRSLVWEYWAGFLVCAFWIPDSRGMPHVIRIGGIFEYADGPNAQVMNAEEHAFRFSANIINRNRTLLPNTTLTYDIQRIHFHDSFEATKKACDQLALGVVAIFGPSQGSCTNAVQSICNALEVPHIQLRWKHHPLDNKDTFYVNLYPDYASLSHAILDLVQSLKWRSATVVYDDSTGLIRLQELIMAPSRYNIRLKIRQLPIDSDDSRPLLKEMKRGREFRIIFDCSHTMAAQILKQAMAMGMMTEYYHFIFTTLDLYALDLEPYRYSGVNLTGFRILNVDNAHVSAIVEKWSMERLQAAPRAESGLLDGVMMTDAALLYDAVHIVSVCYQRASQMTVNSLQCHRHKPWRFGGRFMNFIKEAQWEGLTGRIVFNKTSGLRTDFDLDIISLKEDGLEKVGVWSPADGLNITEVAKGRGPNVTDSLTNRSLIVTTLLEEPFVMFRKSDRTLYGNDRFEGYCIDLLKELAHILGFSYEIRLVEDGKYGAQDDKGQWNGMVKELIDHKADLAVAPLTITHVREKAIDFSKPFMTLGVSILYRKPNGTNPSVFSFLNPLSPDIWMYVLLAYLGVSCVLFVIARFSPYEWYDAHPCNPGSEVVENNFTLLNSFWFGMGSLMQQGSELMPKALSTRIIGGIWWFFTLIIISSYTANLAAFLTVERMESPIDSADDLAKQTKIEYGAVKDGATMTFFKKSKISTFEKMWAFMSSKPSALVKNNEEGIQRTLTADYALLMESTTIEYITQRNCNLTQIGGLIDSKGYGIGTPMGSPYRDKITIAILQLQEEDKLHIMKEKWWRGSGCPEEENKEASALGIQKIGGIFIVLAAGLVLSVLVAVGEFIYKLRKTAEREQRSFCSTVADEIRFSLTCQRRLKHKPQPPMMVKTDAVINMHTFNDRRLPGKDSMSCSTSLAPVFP
In assay [3] the target is Glutamate receptor ionotropic, kainate 2 (Rattus norvegicus, UniProt P42260). The experiment in a line: Displacement of [3H]-KA from recombinant homomeric rat GluK2 (V,C,R)a receptor expressed in baculovirus infected Sf9 insect cell membranes by scintillation counting method. (In general: Loss of bound radioactivity is the signal in a displacement assay; it reports binding, not function.)
Sequence of Glutamate receptor ionotropic, kainate 2 (P42260 whole entry): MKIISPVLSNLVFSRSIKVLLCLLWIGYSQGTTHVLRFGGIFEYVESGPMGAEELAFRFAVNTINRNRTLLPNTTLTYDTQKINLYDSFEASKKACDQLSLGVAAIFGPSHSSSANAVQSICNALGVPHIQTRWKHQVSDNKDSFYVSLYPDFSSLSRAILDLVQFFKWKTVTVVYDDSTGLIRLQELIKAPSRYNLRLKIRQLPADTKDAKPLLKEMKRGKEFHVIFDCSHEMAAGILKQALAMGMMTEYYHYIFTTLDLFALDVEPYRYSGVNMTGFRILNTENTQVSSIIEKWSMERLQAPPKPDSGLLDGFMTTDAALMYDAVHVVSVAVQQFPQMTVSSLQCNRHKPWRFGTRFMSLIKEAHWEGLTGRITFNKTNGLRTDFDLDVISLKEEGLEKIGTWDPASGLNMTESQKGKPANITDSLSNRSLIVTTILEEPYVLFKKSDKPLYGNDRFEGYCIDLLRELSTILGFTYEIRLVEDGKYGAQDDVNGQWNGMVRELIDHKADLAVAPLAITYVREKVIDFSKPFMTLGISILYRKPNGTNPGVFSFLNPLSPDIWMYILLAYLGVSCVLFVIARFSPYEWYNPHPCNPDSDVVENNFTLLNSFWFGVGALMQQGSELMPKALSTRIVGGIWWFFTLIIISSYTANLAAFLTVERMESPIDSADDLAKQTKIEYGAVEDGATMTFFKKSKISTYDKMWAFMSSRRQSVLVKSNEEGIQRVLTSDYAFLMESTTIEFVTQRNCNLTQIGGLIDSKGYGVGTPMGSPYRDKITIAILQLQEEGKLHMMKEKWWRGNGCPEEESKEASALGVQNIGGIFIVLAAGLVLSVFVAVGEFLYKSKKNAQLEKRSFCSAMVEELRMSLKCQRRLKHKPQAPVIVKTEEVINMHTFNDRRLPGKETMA

The nature of assay [4]: Displacement of [3H]-AMPA from AMPA receptor in Sprague-Dawley rat brain synaptosomes after 30 mins by scintillation counting method. In kind it is subcellular.
The nature of assay [5]: Displacement of [3H]-KA from KA receptor in Sprague-Dawley rat brain synaptosomes after 60 mins by scintillation counting method. It is filed as subcellular.
Assay [6] deals with Glutamate receptor ionotropic, kainate 1 (Rattus norvegicus, UniProt P22756). Description: Displacement of [3H]-SYM2081 from recombinant homomeric rat GluK1 (Q)1b receptor expressed in baculovirus infected Sf9 insect cell membranes by scintillation counting method.
Sequence of Glutamate receptor ionotropic, kainate 1 (P22756 whole entry): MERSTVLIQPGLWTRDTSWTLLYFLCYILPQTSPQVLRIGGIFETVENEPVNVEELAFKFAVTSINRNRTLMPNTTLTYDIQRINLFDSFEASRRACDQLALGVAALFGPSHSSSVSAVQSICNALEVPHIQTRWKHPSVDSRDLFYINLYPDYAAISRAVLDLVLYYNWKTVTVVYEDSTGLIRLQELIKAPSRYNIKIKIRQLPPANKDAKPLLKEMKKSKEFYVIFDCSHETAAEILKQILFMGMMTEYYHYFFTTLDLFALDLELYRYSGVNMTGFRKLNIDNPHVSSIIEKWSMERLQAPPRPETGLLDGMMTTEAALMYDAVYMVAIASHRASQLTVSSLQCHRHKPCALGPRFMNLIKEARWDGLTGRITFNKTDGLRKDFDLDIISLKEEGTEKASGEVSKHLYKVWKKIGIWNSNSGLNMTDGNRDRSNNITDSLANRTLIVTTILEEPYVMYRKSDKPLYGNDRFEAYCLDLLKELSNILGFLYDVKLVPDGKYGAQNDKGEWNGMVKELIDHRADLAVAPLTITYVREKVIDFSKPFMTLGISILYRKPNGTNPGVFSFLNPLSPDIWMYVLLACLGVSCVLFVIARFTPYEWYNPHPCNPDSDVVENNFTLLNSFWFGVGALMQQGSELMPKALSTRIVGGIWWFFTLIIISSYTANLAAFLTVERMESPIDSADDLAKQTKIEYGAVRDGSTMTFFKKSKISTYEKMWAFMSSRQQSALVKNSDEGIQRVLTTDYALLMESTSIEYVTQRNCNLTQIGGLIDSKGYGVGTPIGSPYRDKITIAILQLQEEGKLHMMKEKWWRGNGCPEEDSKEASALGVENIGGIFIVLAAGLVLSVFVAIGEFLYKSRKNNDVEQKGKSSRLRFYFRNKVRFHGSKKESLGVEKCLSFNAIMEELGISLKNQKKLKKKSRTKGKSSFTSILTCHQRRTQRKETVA
For assay [7], the species on record is Mus musculus. Description: Antagonist activity at NMDA receptor in Nras driven p53 deficient mouse HCC cell membranes assessed as potentiation of 2.5 uM sorafenib-mediated antiproliferative activity by measuring cell viability at 100 uM after 72 hrs by resazurin assay (reference value: […] +/- […]%). For orientation: Resazurin is reduced to fluorescent resorufin, in cell work by metabolically active cells.

The species named for assay [8] is Mus musculus. The experiment in a line: Antagonist activity at NMDA receptor in Nras driven p53 deficient mouse HCC cell membranes assessed as LPS-stimulated PGE2 levels at 10 uM after 24 hrs by LC-MS/MS method (reference value: 162 +/- 7%). Also noted: scale not given: the % may be the effect or the level left. A digest of the protocol:
(§1)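 Mouse Nras-driven p53−/− HCC cells in DMEM with 2 mM L-glutamine, 10% heat-inactivated FBS and penicillin/streptomycin. Cells incubated 24 h with or without antagonist, either without LPS or with 2.5 μg/mL LPS in the growth medium. Cells washed three times with ice-cold HBSS and lysed in acetonitrile on ice. PGE₂ in lysates measured by LC-MS/MS (LLOQ 1 nM) and expressed as % of control; n=3.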

For assay [9], the target named is Ionotropic glutamate receptor NMDA 1/2D (Rattus norvegicus, UniProt P35439+Q62645). Description: Antagonist activity at recombinant rat GluN1a/GluN2D expressed in Xenopus laevis oocytes assessed as inhibition of glycine/glutamate-mediated current responses by two-electrode voltage clamp method. It is filed as cell-based. The procedure, abridged:
(§2)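 Xenopus oocytes were injected with rat GluN1 and GluN2A–D cRNA (1:2) and recorded 2–6 days later by TEVC at room temperature, −40 mV, in Ba2+-containing recording solution, pH 7.4. Currents were evoked by 100 μM glycine plus glutamate at 2–3× EC50: 10 μM for GluN2A, 3 μM for GluN2B and GluN2C, 1 μM for GluN2D. IC50 from Hill fits per oocyte; Ki estimated.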
Background: In two-electrode clamp one electrode senses voltage and the other passes current.

For assay [10], the species on record is Mus musculus. The experiment in a line: Antagonist activity at NMDA receptor in Nras driven p53 deficient mouse HCC cell membranes assessed as inhibition of NMDA-induced intracellular Ca2+ transients at 20 uM […] by fluo-4AM dye-based fluorescence assay. The procedure, abridged: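 Intact murine HCC cells loaded with 5 μM Fluo-4-AM for 45 min, then washed out for 20 min in BSS (mM: 2.5 KCl, 152 NaCl, 10 glucose, 2 CaCl₂, 10 HEPES, pH 7.4). 150 μM NMDA applied for 15 s by fast perfusion, alone or together with antagonist. Fluorescence imaged with 495 nm excitation on a CCD camera. Read-out is the percentage of cells showing induced Ca²⁺ transients; n=5.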

Assay [11] has as its target Glutamate NMDA receptor; Grin1/Grin2c (Rattus norvegicus, UniProt P35439+Q00961). The experiment in a line: Antagonist activity at recombinant rat GluN1a/GluN2C expressed in Xenopus laevis oocytes assessed as inhibition of glycine/glutamate-mediated current responses by two-electrode voltage clamp method. It is filed as cell-based. The procedure, abridged: as §2
Assay [12] is filed under the species Mus musculus. Description: Antagonist activity at NMDA receptor in Nras driven p53 deficient mouse HCC cell membranes assessed as PGE2 levels at 10 uM after 24 hrs by LC-MS/MS method relative to control. Also noted: scale not given: the % may be the effect or the level left. The procedure, abridged:
as §1

The target of assay [13] is Glutamate NMDA receptor; Grin1/Grin2a (Rattus norvegicus, UniProt P35439+Q00959). Description: Antagonist activity at recombinant rat GluN1a/GluN2A expressed in Xenopus laevis oocytes assessed as inhibition of glycine/glutamate-mediated current responses by two-electrode voltage clamp method. It is filed as cell-based. The procedure, abridged: as §2
Assay [14] in a line: Antiproliferative activity against Nras driven p53 deficient mouse HCC cells assessed as cell viability at 100 uM after 72 hrs by resazurin assay relative to control. In kind it is functional. The conditions noted are these: read-out: Activity.
The species entered for assay [15] is Mus musculus. The experiment in a line: Antagonist activity at NMDA receptor in Nras driven p53 deficient mouse HCC cell membranes assessed as potentiation of 5 uM sorafenib-mediated antiproliferative activity by measuring cell viability at 100 uM after 72 hrs by resazurin assay (reference value: […] +/- […]%).
Assay [16] is filed under the species Mus musculus. The experiment in a line: Antagonist activity at NMDA receptor in Nras driven p53 deficient mouse HCC cell membranes assessed as potentiation of 10 uM sorafenib-mediated antiproliferative activity by measuring cell viability at 100 uM after 72 hrs by resazurin assay (reference value: […] +/- […]%).
Assay [17] concerns the target Glutamate NMDA receptor; Grin1/Grin2b (Rattus norvegicus, UniProt P35439+Q00960). Description: Antagonist activity at recombinant rat GluN1a/GluN2B expressed in Xenopus laevis oocytes assessed as inhibition of glycine/glutamate-mediated current responses by two-electrode voltage clamp method. It is filed as cell-based. The procedure, abridged:
as §2

For assay [18], the species on record is Mus musculus. The experiment in a line: Antagonist activity at NMDA receptor in Nras driven p53 deficient mouse HCC cell membranes assessed as potentiation of 1 uM sorafenib-mediated antiproliferative activity by measuring cell viability at 100 uM after 72 hrs by resazurin assay (reference value: […] +/- […]%).

The source made the active and inactive calls. The rule behind the calls is not given here. Where only a bound is given, the exact number is not on record here.

Sequence of Glutamate NMDA receptor; Grin1/Grin2b (Q00960 whole entry, other chains not shown): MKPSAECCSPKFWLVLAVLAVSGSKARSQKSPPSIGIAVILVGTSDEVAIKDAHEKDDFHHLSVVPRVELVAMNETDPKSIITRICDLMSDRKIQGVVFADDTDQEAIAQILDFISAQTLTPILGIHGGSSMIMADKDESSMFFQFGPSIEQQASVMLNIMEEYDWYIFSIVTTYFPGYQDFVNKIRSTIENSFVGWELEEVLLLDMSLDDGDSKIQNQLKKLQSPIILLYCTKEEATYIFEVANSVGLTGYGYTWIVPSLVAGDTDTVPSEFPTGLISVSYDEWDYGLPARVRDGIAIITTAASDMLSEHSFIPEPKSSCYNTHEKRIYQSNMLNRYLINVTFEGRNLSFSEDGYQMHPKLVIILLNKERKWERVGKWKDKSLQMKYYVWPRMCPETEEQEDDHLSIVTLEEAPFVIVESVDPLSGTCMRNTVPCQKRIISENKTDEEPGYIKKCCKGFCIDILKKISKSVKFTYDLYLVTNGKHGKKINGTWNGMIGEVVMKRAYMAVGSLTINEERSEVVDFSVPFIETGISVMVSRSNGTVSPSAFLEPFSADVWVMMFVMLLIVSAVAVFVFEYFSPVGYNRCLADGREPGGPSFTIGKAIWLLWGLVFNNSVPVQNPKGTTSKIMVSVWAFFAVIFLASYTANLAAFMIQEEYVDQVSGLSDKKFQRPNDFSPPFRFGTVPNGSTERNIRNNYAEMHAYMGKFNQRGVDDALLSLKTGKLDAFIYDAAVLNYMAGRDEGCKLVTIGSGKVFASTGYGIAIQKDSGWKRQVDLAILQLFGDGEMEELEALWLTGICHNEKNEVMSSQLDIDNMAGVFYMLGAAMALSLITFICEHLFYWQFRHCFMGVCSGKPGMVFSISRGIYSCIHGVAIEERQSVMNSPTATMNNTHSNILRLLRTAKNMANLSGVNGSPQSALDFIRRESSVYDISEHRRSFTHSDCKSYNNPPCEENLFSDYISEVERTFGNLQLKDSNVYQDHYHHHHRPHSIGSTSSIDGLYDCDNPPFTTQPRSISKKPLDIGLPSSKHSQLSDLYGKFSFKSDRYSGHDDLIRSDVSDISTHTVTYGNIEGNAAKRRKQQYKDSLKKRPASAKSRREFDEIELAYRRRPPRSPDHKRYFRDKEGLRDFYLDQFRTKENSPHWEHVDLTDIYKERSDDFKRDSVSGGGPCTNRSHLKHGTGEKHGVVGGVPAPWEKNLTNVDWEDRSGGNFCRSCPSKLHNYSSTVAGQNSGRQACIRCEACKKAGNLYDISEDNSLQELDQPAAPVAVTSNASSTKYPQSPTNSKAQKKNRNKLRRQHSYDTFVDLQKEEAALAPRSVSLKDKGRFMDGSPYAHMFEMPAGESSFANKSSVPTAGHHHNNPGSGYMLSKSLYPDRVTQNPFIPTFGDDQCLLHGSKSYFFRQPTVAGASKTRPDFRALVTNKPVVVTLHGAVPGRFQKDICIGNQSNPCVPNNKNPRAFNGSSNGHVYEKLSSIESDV

With `Cl.O=C(O)c1cc([C@H]2CCN[C@@H]2C(=O)O)ccc1F`, the Ki is 4.6 µM in [1], 11 µM in [2], more than 100 µM in [3] and 12 µM in [6]. Also, the pKi in assay [1] turned out to be 5.34. Also, the IC50 in assay [4] was more than 100 µM; in [5], 59 µM. Further, in assay [5], the pIC50 is 4.23.
Turning to `NC(=O)c1cccc([C@H]2CCN[C@@H]2C(=O)O)c1`, the Ki in assay [1], in assay [2], in [3] and in assay [6] was more than 100 µM each time. In addition, the IC50 in assay [4] and in [5] was more than 100 µM in each case.
On to `O=C(O)[C@H]1NCC[C@@H]1c1cccc(B(O)O)c1`, for which the Ki in [1] was more than 100 µM; in assay [2], more than 100 µM; in [3] it was more than 1000 µM; in assay [6], more than 1000 µM. In addition, the IC50 in assay [4] and in [5] was more than 100 µM throughout.
`N[C@H](CCCP(=O)(O)O)C(=O)O`: the Activity in assay [7] amounted to 63%; in assay [8], 110%; in assay [12], 58%; in assay [15] it was 44%; in assay [16], 16%; in assay [18], 70%. Also, the Ki in [9] is 21 µM; in assay [11] it was 5.9 µM; in assay [13], 0.39 µM; in assay [17] it was 2.8 µM. In addition, the inhibition entry in assay [10] is “Active”. Further, the viability at 100 µM in assay [14] stood at 79%.
`O=C(O)[C@H]1NCC[C@@H]1c1ccc(O)c(O)c1` came in with an inhibition constant Ki in assay [1] of 35 µM. Also, in [1], the pKi is 4.46. In addition, the half-maximal inhibitory concentration (IC50) in [4] and in assay [5] was more than 100 µM in each case.
Regarding `N#Cc1cccc([C@H]2CCN[C@@H]2C(=O)O)c1`, the inhibition constant Ki is more than 100 µM in assay [1], more than 1000 µM in assay [2], more than 1000 µM in [3] and more than 1000 µM in assay [6]. Also, the 50% inhibitory concentration (IC50) in assay [4] and in assay [5] was more than 100 µM each time.
`Nc1cccc([C@H]2CCN[C@@H]2C(=O)O)c1`: in assay [1], the Ki is more than 100 µM. Also, the IC50 in [4] and in assay [5] was more than 100 µM throughout.
For `O=C(O)[C@H]1NCC[C@@H]1c1cccc(C(F)(F)F)c1`, the Ki in assay [1], in [2], in assay [3] and in assay [6] was more than 100 µM throughout. For the same compound, the IC50 in assay [4] and in [5] was more than 100 µM in each case.
Take `O=C(O)[C@H]1NCC[C@@H]1c1cccc(Cl)c1`: the inhibitory constant (Ki) in [1], in assay [2], in assay [3] and in assay [6] was more than 100 µM each time. The concentration for half-maximal inhibition (IC50) in assay [4] and in assay [5] was more than 100 µM throughout.
Consider `Cc1ccc([C@H]2CCN[C@@H]2C(=O)O)cc1C(=O)O`, for which the Ki in [2], in [3] and in assay [6] was more than 100 µM in each case. In addition, the IC50 in [4] and in assay [5] was more than 100 µM in each case.
`O=C(O)c1cc([C@H]2CCN[C@@H]2C(=O)O)ccc1Br`: the Ki in [2], in [3] and in assay [6] was more than 100 µM each time. Further, the IC50 in assay [4] and in [5] was more than 100 µM each time.
